Assay [1] relates to A549. The experiment in a line: Induction of apoptosis in human A549 cells assessed as early apoptosis at 1 uM measured after 12 hrs by Annexin V-FITC/ Propidium iodide stain based flow cytometry assay relative to control. Format: functional. The essentials:
(§1)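 Cells double-stained with FITC-annexin V and propidium iodide, then flow cytometry gave the percentages of early and late apoptotic cells.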
For orientation: A flow cytometer gives signals particle by particle.

Assay [2] has as its system A549. Nature of the assay: Induction of apoptosis in human A549 cells assessed as late apoptosis at 1 uM measured after 12 hrs by Annexin V-FITC/ Propidium iodide stain based flow cytometry assay relative to control. Format: functional. The method, boiled down:
as §1

Assay [3] relates to MKN-45. Nature of the assay: Cytotoxicity against human MKN-45 cells assessed as inhibition of cell proliferation measured after 72 hrs by MTT assay. It counts as functional, cell-based. As to conditions: MKN-45, 72 h.
For assay [4], the system named is A549. Nature of the assay: cells. As to conditions: Homo sapiens, A549, 72 h.
Assay [5] has as its system MDA-MB-231. The experiment in a line: Cytotoxicity against human MDA-MB-231 cells assessed as inhibition of cell proliferation measured after 72 hrs by MTT assay. As to conditions: MDA-MB-231, 72 h. It counts as functional, cell-based. In general terms: Tetrazolium assays rely on reduction of a dye to a coloured formazan, in cell work by metabolically active cells.
For assay [6], the system named is HT-29. The experiment in a line: cells. As to conditions: Homo sapiens, HT-29, 72 h.

Among the data in ChEMBL document CHEMBL4765349, “Design, synthesis and biological evaluation of novel N-sulfonylamidine-based derivatives as c-Met inhibitors via Cu-catalyzed three-component reaction” (Eur J Med Chem, 2020) are Activity and IC50 values, retold here.

What is called IC50 is the concentration needed to halve the response being measured.

In the case of `COc1cc2c(Oc3ccc(NC(=O)C4(C(=O)Nc5ccc(F)cc5)CC4)cc3F)ccnc2cc1OCCCN1CCOCC1` [FORETINIB], the Activity in assay [1] was found to be 11.25%; in assay [2] it was 22.9%.
In the case of `COCC/C(=N\S(=O)(=O)Cc1ccc(F)cc1)Nc1ccc(Oc2ccnc3cc(OC)c(OC)cc23)c(F)c1`, the half-inhibitory concentration (IC50) is 2.15 µM in assay [3], 1.42 µM in assay [4], 4.24 µM in assay [5] and 1.68 µM in assay [6].
For `COCC/C(=N\S(=O)(=O)Cc1ccc(Br)cc1)Nc1ccc(Oc2ccnc3cc(OC)c(OC)cc23)c(F)c1`, in that order: 11.3 µM, 7.14 µM, 12.1 µM and 8.03 µM.
For `CCCCC/C(=N\S(=O)(=O)Cc1ccc(F)cc1)Nc1ccc(Oc2ccnc3cc(OC)c(OC)cc23)c(F)c1`, in that order: 5.54 µM, 4.6 µM, 9.04 µM and 5.18 µM.
`COCC/C(=N\S(=O)(=O)Cc1ccc(Cl)c(Cl)c1)Nc1ccc(Oc2ccnc3cc(OCCCN4CCCCC4)c(OC)cc23)c(F)c1`: the IC50 in assay [3] stood at 0.88 µM; in assay [4], 0.67 µM; in assay [5] it was 0.93 µM; in assay [6] it was 0.78 µM.
For the compound `COc1cc2nccc(Oc3ccc(N/C(Cc4cccnc4)=N\S(=O)(=O)Cc4ccccc4)cc3F)c2cc1OC`, the IC50 stood at 22.9 µM in assay [3], 18.1 µM in assay [4], 28.3 µM in assay [5] and 20.6 µM in assay [6].
Take `CCCCC/C(=N\S(=O)(=O)Cc1ccccc1)Nc1ccc(Oc2ncnc3ccsc23)c(F)c1`: the 50% inhibitory concentration (IC50) in assay [3] amounted to 21.9 µM; in assay [4] it was 17.3 µM; in assay [5] it was 25.6 µM; in assay [6], 18.6 µM.
The matching figures for `CCCCC/C(=N\S(=O)(=O)Cc1ccccc1)Nc1ccc(Oc2ccnc3cc(OC)c(OC)cc23)c(F)c1`: 9.28 µM, 7.55 µM, 12.8 µM and 8.26 µM.
For `COCC/C(=N\S(=O)(=O)Cc1ccc(Cl)c(Cl)c1)Nc1ccc(Oc2ccnc3cc(OCCCN4CCC(C)CC4)c(OC)cc23)c(F)c1`, in that order: 1.15 µM, 0.72 µM, 1.98 µM and 0.88 µM.
The matching figures for `CCCCC/C(=N\S(=O)(=O)Cc1ccc(F)cc1)Nc1ccc(Oc2ncnc3cc(OC)c(OC)cc23)c(F)c1`: 23.4 µM, 18.6 µM, 31.8 µM and 22.1 µM.
